According to the RNAGym collection of RNA variant scans (doi:10.1126/science.aae0568):
Fewer inactive variants are shown than the library holds.

B1: tRNA (parent)
chain: GUUCCGUUGGCGUAAUGGUAACGCGUCUCCCUCCUAAGGAGAAGACUGCGGGUUCGAGUCCCGUACGGAACG

Variants of: B1
Assay: yeast fitness relative to wild type (ratio to wild type); higher = fitter; tRNA-Arg(CCU), competitive growth, 37 C, YPD
Procedure, shortened: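 Variants of the tRNA-Arg(CCU) gene, chemically synthesised with a 3% per-site mutation rate at 69 sites, were placed at the native genomic locus in Saccharomyces cerevisiae. The pooled strains were competed in YPD at 37°C for 24 hours in six parallel replicates. Gene amplicons from the start population and from each end population were read by 100-nucleotide paired-end sequencing. Darwinian fitness relative to wild type came from changes in genotype frequencies; genotypes needed ≥ 100 starting reads, and estimates < 0.5 were set to 0.5.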

For GUUUCGUUGGCGUAAUGGUAACGCGUCUCCCUCCUAAGGAGACGACUGCGGGUUCGAGUCCCGUUCGGAACG [C4U A43C A65U], which yeast fitness is on record?
The yeast fitness was 0.75.

For GUUUCGUUGGCGUAAUGGUAGCGCGUCUGCUUCCUAAGGAAAAGACUGCCGGUUCGAGUCCCGUACGGACCG [C4U A21G C29G C31U G41A G50C A70C], which yeast fitness is on record?
Its yeast fitness is 0.599.

With GUUUCGUUGGCGUAAUGGUAGCGCGUCUCCCACCUAAGGCGAAGAAUGCGGGUUCGAGUCCCGUACGGAACG [C4U A21G U32A A40C C46A] as the variant, how does the yeast fitness read?
The yeast fitness was 0.769.

Which yeast fitness does the source give for GUUUCGUUGGCGUAAUGGUAACGCGUCUCCCUCCUACGGAGAAGACUGCCGGUUCGGGUCCCGUACGGAACG [C4U A37C G50C A57G] here?
Its yeast fitness is at most 0.5.

For GUUUCGUUGGCGUAAUGGUAACGCGUCUCCCUCCUAAGGAGUAGACUGCGGGUUCGAGUCCCGUACCGAACG [C4U A42U G67C], which yeast fitness is on record?
The yeast fitness was 0.676.

Which yeast fitness does the source give for GUUUCGUUGGCGUAAUGGUAACGCGUCUCCCUCCUAAGGGGAAGACUGCGGGUUCGAGUCCCGUUCGGAACG [C4U A40G A65U] here?
The yeast fitness was 0.596.

Which yeast fitness does the source give for GUUUCGUUGGCGUAAUGGUAUCGUGUAUCCCUCCUACGGUGAAGACUGCGGGUUCGAGUCCCGUACCGAACG [C4U A21U C24U C27A A37C A40U G67C] here?
Its yeast fitness is at most 0.5.

With GUUUCGUUGGCGUAAUGGUAACGCGUCUCCCUCCUAAGGAGUAGACUGCGGGUUCGAGUCGCGUACGGAACG [C4U A42U C61G] as the variant, how does the yeast fitness read?
Its yeast fitness is 0.593.

For GUUUCGUUGGCGUAAUGGUAACGCGUCUCCCUCCUAAGGAGAGGACUGUGGGUUCGAGUCCCGUACGAAACG [C4U A43G C49U G68A], which yeast fitness is on record?
Its yeast fitness is at most 0.5.

For GUUUCGUUGGCGUAAUGGUAACGCGUCUCCCUCCUGAGGAGAACACUGCGGGUUCGAGUCCCAUACGGAACG [C4U A36G G44C G63A], which yeast fitness is on record?
Its yeast fitness is 0.572.

For GUUUCGUUGGCGUAAUGGUAACGCGUCUCCCUCCUAAGGGGAAGACUGCGGGGUCGCGUGCCGUUCGGAACG [C4U A40G U53G A57C C60G A65U], which yeast fitness is on record?
The yeast fitness was 0.583.

Which yeast fitness does the source give for GUUUAGUUGGCGUAAUGGUAACGCGUCUCCCUCCUAAGGAGAAGACUGCGGGUUCGAGUCUCGUACGGAACG [C4U C5A C61U] here?
The yeast fitness was 0.719.

Which yeast fitness does the source give for GUUUCGUUGGCGUAAUGGUAACGCGUCUCCCUCCUAAGGUGAAGACCGCGGGUUCGAGUCCCGUACGGAACG [C4U A40U U47C] here?
The yeast fitness was 0.643.

For GUUUCGUUGGCGUAAUGGUACCGCGUCUCCCUCCUAAGGAGAAAACUGCGGGUUCGAGUCCCGUACGGAACG [C4U A21C G44A], which yeast fitness is on record?
The yeast fitness was at most 0.5.

With GUUUCGUUGGCGUAAUGGUAACGCGUCUCCCUCCUAAGGAGGAGACUGCGGGUUCGAGUCCCGUACGGAACG [C4U A42G] as the variant, how does the yeast fitness read?
The yeast fitness was 0.868.

With GUUUCGUUGGCGUAAUGGUAACGCGUCUCCCUCCUAAGGAGCAGACUGCGGGUUCGAGUCCCGUACGGAACG [C4U A42C] as the variant, how does the yeast fitness read?
The yeast fitness was 0.912.

Which yeast fitness does the source give for GUUUCGUUGGCGUAAUGGUAACGCGUCUCCCUCCUAAGGAGGAGACUGCGGGUUCGAGUCCCGUAAGGAACG [C4U A42G C66A] here?
The yeast fitness was at most 0.5.

For GUUUCGUUGGCGUAAUGGUAACGCGUCUCCCUCCUCAGGAGAAGACUGCGGGUUCGAGUCCCAUACGGAACG [C4U A36C G63A], which yeast fitness is on record?
The yeast fitness was 0.536.

For GUUUCGUUGGCGUAAUGGUAUCGCGUCUCCCUCCUAAGGAGAAGACUGCGGGUUUGAGUCCCGUACGGAACG [C4U A21U C55U], which yeast fitness is on record?
Its yeast fitness is at most 0.5.

With GUUUCGUUGGCGUAAUGGUACCGCGUCUCAGCCCUAAGGACAAGACUGCGGGUUUGAGUCCCGUACGGAACG [C4U A21C C30A C31G U32C G41C C55U] as the variant, how does the yeast fitness read?
The yeast fitness was at most 0.5.

With GUUUCGUUGGCGUAAUGGUAACGCGUCUCCCUCCUAAGGAGAAGCCUGCGGGUUCGAGUCCCGUACGGUACG [C4U A45C A69U] as the variant, how does the yeast fitness read?
Its yeast fitness is 0.822.

For GUUUCGUUGGCGUAAUGGUAACGCGUCUCCCUCCUACGGAGAAGACUGCGGGUUCGAGUCCCGUACGGAACG [C4U A37C], which yeast fitness is on record?
The yeast fitness was 0.884.

With GUUUAGUUGGCGUAAUGGUAACGCGUCUCCCUCCUAAGGAGAAGACUGCGGGUUCGAGUCCCGUACGCAACG [C4U C5A G68C] as the variant, how does the yeast fitness read?
The yeast fitness was 0.551.

For GUUUCGUUGGCGUAAUGGUAACGCGUCUCCCUCCUAUGGAGAAGACUGCGGAUUCGAGUCCCGUACGGAACG [C4U A37U G52A], which yeast fitness is on record?
The yeast fitness was at most 0.5.

For GUUUGGUUGGCGUAAUGGUAACGCGUCUUCCUCCUAAGGAGAAGACUGCGGGUUCGAGUCCCAUGCGGAACG [C4U C5G C29U G63A A65G], which yeast fitness is on record?
The yeast fitness was 0.535.

For GUUUCGUUGGCGUAAUGGUAACGCGUCUCCCUCCUAAGGAGGAGACUGUGGGUUCGAGUCCCGUACGGAACG [C4U A42G C49U], which yeast fitness is on record?
Its yeast fitness is 0.704.

Which yeast fitness does the source give for GUUUCGUUGGCGUAAUGGUACCGCGUGUCCCUCCUAAGGAGACGACUACGGGUUCGAGUCCCGUAAGGAACG [C4U A21C C27G A43C G48A C66A] here?
Its yeast fitness is at most 0.5.

Which yeast fitness does the source give for GUUUCGUUGGCGUAAUGGUAACGCGUCUCCCUCCUACAGAGAAGACUGCGGGUUCGAGUCCCGUACGGAACG [C4U A37C G38A] here?
The yeast fitness was 0.613.

Which yeast fitness does the source give for GUUUCGUUGGCGUAAUGGUAGCGCGUCUCCCUCCUAAGGAGAAGACUGCGGGUUCGAGUCCCGUACGGAACG [C4U A21G] here?
Its yeast fitness is 1.1.

With GUUUCGUUGGCGUAAUGGUAACGCGUCUCCCUCCUAAGGUGUAGAUUGCGGGUUCGAGUCCCGUACGGAACG [C4U A40U A42U C46U] as the variant, how does the yeast fitness read?
Its yeast fitness is at most 0.5.

Which yeast fitness does the source give for GUUUCGUUGGCGUAAUGGUUACGCGUCUCCCUCCAAAAGAGAAGACUGCGGGUUCGAGUCCCGUACGGAACG [C4U A20U U35A G38A] here?
Its yeast fitness is at most 0.5.

With GUUUGGUUGGCGUAAUGGUAACGCGUCUCCCUCCUAAGGAGAAGGCUGCGGGUUCGAGUCCCGUACGGAACG [C4U C5G A45G] as the variant, how does the yeast fitness read?
The yeast fitness was 0.634.

Which yeast fitness does the source give for GUUUCGUUGGCGUAAUGGUAACGCGUCUCCCUCCUAAGGAGAAGACUGCGGGUUCGAGUCCCGUACGGGACG [C4U A69G] here?
The yeast fitness was 0.901.

For GUUUCGUUGGCGUAAUGGUAACGCGUCUCCCUCCUAAGGUGAAGACUGCGGGUUCGAGUCCCGUACGCAACG [C4U A40U G68C], which yeast fitness is on record?
Its yeast fitness is 0.68.

With GUUUAGUUGGCGUAUUGGUAACGCGUCUCCCUCUUAAGGAGAAGACUGCGGGUCCGAGUCCUGUACGGAACG [C4U C5A A15U C34U U54C C62U] as the variant, how does the yeast fitness read?
The yeast fitness was at most 0.5.

With GUUUCGUUGGCGUAAUGGUAACGCGUCUCCCUCCUAGGCAGAAGACUGCGGGUUCGAGUCCCGUGCGGAACG [C4U A37G G39C A65G] as the variant, how does the yeast fitness read?
Its yeast fitness is at most 0.5.

For GUUUCGUUGGCGUAAUGGUAACGCGUCUCCCUCCUAAGGAGAAGACUGCGGGUUCGGCUCCCGUACGGAACG [C4U A57G G58C], which yeast fitness is on record?
The yeast fitness was 0.736.

With GUUUGGUUGGCGUAAUGGUAACGCGUCUUCCAUCUAAGGAGAAGACUGCGGGUUCGAGUCCCGUACUGAGCG [C4U C5G C29U U32A C33U G67U A70G] as the variant, how does the yeast fitness read?
The yeast fitness was 0.54.
